We go through 15 compounds from ChEMBL document CHEMBL4619801, “Discovery of Phthalazinone Derivatives as Novel Hepatitis B Virus Capsid Inhibitors” (J Med Chem, 2020).

pIC50: −log10 of the molar value. Active and inactive are the calls of the source. The rule behind the calls is not given here. Some results are limits rather than exact numbers.

Data set [1] relates to Hepatitis B virus. As to the kind of experiment: Antiviral activity against HBV infected in human HepG2.2.15 cells assessed as reduction in cytoplasmic HBV-DNA replication incubated for 8 days by real-time PCR analysis. Type of data set: functional, organism-based.
Data set [2] is described as follows: Cytotoxicity in human HepG2.2.15 cells assessed as reduction in cell viability incubated for 8 days by MTT assay. In kind it is cell-based, HepG2 2.2.15. The method in brief: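 This was run in the same 8-day HepG2.2.15 cultures. After the medium was removed, MTT was added (final 2.5 mg/mL) for 1 h at 37 °C. Cells were lysed in 10% SDS/50% DMF, pH 7.2, and OD was read at 570 nm to give % cell death. CC50 was averaged with SD from at least two independent determinations.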
(In general: Formazan colour is commonly taken as a measure of viable cells.)

Data set [3] deals with Hepatitis B virus. As to the kind of experiment: Antiviral activity against HBV in AAV8-HBV-transduced Balb/c mouse assessed as reduction in HBV DNA level in plasma at 100 mg/kg, po BID for 4 weeks relative to control. In kind it is functional, organism-based. The method in brief: (§1)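 Male Balb/c mice (6−8 weeks, SPF) given one iv tail-vein injection of recombinant AAV carrying HBV 1.1 genome (10¹¹ viral genome equivalents); after 5 weeks, stably viremic mice dosed orally for 4 weeks. […] Weekly blood sampling; plasma HBV DNA by real-time PCR; Dunnett's test versus vehicle.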

Data set [4] is described as follows: Drug level in CD1 mouse liver at 20 mg/kg, po dosed as single administration measured after 8 hrs. Type of data set: ADME, organism-based. The settings on record: read-out: Drug uptake. In a few lines:
(§2)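 ICR (CD-1) mice were dosed orally at 20 mg/kg. At set times (1, 3, 8 and 24 h), blood was taken from the heart and portal vein under isoflurane anesthesia and spun to plasma. Livers were removed after portal vein perfusion, rinsed in saline, weighed and homogenized in saline (5 mL/g). Samples were analysed by UPLC–MS/MS in positive electrospray mode.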

A short description of data set [5]: Ratio of drug level in liver to plasma of CD1 mouse at 20 mg/kg, po dosed as single administration measured after 8 hrs. Type of data set: ADME, organism-based. The method in brief: as §2
Data set [6] has as its system Hepatitis B virus. As to the kind of experiment: Antiviral activity against HBV infected in human HepG2.2.15 cells assessed as reduction in capsid associated DNAs at 0.13 to 1 uM by agarose gel electrophoresis method. In kind it is functional, organism-based. The settings on record: HepG2 2.2.15. The method in brief: (§3)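 HepG2.2.15 cells treated at indicated concentrations for 8 days. Intracellular capsids resolved on 1.8% native agarose gel; capsid mobility compared with untreated cells, and capsid-associated HBV DNA detected in situ.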

The subject of data set [7] is Hepatitis B virus. As to the kind of experiment: Antiviral activity against HBV infected in human HepG2.2.15 cells assessed as reduction in single-stranded form of viral DNA at 0.06 to 1 uM incubated for 8 days by Southern blotting analysis. The settings on record: HepG2 2.2.15. In kind it is functional, organism-based. In a few lines:
(§4)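 HepG2.2.15 cells grown in 12-well plates were treated at the indicated concentrations for 8 days. HBV DNA was extracted from intracellular capsids and detected by Southern blot hybridization with a DIG-labeled HBV genomic fragment probe. Relaxed circular (rc) and single-stranded (ss) replication intermediates were read from the blot.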

Data set [8] deals with mouse (Mus musculus). As to the kind of experiment: Observed volume of distribution at steady state in mouse at 2 mg/kg, iv dosed as single administration. Conditions: in vivo, read-out: Vdss.
The subject of data set [9] is mouse (Mus musculus). As to the kind of experiment: AUC (0 to infinity) in mouse at 2 mg/kg, iv dosed as single administration. Conditions: in vivo.
Data set [10] deals with Hepatitis B virus. As to the kind of experiment: Antiviral activity against HBV infected in human HepG2.2.15 cells assessed as increase in faster-migrating capsids levels at 0.13 to 1 uM by agarose gel electrophoresis method. In kind it is functional, organism-based. The settings on record: HepG2 2.2.15. The method in brief: as §3
Data set [11] has as its system Hepatitis B virus. As to the kind of experiment: Antiviral activity against HBV in AAV8-HBV-transduced Balb/c mouse assessed as reduction in HBV DNA level in plasma at 50 to 150 mg/kg, po BID for 4 weeks. In kind it is functional, organism-based. The method in brief: as §1
The subject of data set [12] is mouse (Mus musculus). As to the kind of experiment: Half life in mouse at 2 mg/kg, iv dosed as single administration. Conditions: in vivo.
The test system of data set [13] is mouse (Mus musculus). As to the kind of experiment: AUC (0 to infinity) in mouse at 20 mg/kg, po dosed as single administration. Conditions: in vivo.
Data set [14] concerns Hepatitis B virus. As to the kind of experiment: Antiviral activity against HBV in AAV8-HBV-transduced Balb/c mouse assessed as reduction in HBV DNA level in plasma at 150 mg/kg, po BID for 4 weeks relative to control. Type of data set: functional. In a few lines:
as §1

Data set [15] deals with Hepatitis B virus. As to the kind of experiment: Antiviral activity against HBV infected in human HepG2.2.15 cells assessed as reduction in relaxed circular form of viral DNA at 0.06 to 1 uM incubated for 8 days by Southern blotting analysis. The settings on record: HepG2 2.2.15. In kind it is functional, organism-based. In a few lines:
as §4

Data set [16] deals with mouse (Mus musculus). As to the kind of experiment: Observed clearance in mouse at 2 mg/kg, iv dosed as single administration. Conditions: in vivo.
Data set [17] relates to Hepatitis B virus. As to the kind of experiment: Antiviral activity against HBV infected in human HepG2.2.15 cells assessed as reduction in cytoplasmic HBV-DNA replication at cytotoxic CC50 level incubated for 8 days by real-time PCR analysis. Type of data set: functional, organism-based. The settings on record: HepG2 2.2.15.
In data set [18] the test system is mouse (Mus musculus). As to the kind of experiment: Tmax in mouse at 2 mg/kg, iv dosed as single administration. Conditions: in vivo.
In data set [19] the test system is Hepatitis B virus. As to the kind of experiment: Antiviral activity against HBV infected in human HepG2.2.15 cells assessed as reduction in capsid associated DNAs at 5 uM by agarose gel electrophoresis method. Type of data set: functional, organism-based. Conditions: HepG2 2.2.15. In a few lines: as §3
In data set [20] the test system is Hepatitis B virus. As to the kind of experiment: Antiviral activity against HBV infected in human HepG2.2.15 cells assessed as reduction in capsid associated DNAs at 1 uM by agarose gel electrophoresis method. The settings on record: HepG2 2.2.15. In kind it is functional, organism-based. In a few lines:
as §3

With `CN(C)c1ccc(-c2nn(Cc3ccc(C#N)cc3)c(=O)c3ccccc23)c(F)n1`, in the data set on Hepatitis B virus [1] (HepG2 2.2.15, 192 h), the pIC50 was 6.28 and the IC90 is over 10000 nM. The cytotoxic concentration (CC50) at 192 h in data set [2] was determined as 79200 nM.
As for `N#Cc1ccc(Cn2nc(-c3cc(Cl)c(NCC(O)CO)nc3F)c3ccccc3c2=O)cc1` (stereo not drawn), the outcome in the data set with Hepatitis B virus [3] and with Hepatitis B virus [10] was Active. For the same compound, the concentration at 8 h in data set [4] is 5950 ng/g. The concentration ratio (Kp) at 8 h in data set [5] is 4. Besides, the Activity result in the data set with Hepatitis B virus [6], in the data set with Hepatitis B virus [7], in the data set on Hepatitis B virus [11] and in the data set with Hepatitis B virus [15] was “Dose-dependent effect” in each case. Further, the negative logarithm of the IC50 (pIC50) with Hepatitis B virus [1] (HepG2 2.2.15, 192 h) is 7.85. Moreover, the IC90 with Hepatitis B virus [1] (HepG2 2.2.15, 192 h) turned out to be 390 nM. In the data set with mouse (Mus musculus) [8], the Vd came to 0.766 L/kg. The AUC(0-inf) in the data set with mouse (Mus musculus) [9] is 8250 ng·h/mL; in the data set on mouse (Mus musculus) [13], 49800 ng·h/mL. The 50% cytotoxic concentration (CC50) at 192 h in data set [2] is over 100000 nM. Also, the half-life with mouse (Mus musculus) [12] is 2.52 h. The “log(activity)” value in the data set on Hepatitis B virus [14] worked out at 2.67. The clearance in the data set with mouse (Mus musculus) [16] worked out at 4.1 mL/min/kg.
As to `CC(=O)Nc1ccc(-c2nn(Cc3ccc(C#N)cc3)c(=O)c3ccccc23)c(F)n1`, in the data set with Hepatitis B virus [1] (HepG2 2.2.15), the IC90 entry was “inactive”. For the same compound, the outcome in the data set on Hepatitis B virus [17] was inactive. The CC50 at 192 h in [2] was over 100000 nM.
Turning to `CN(C)CCNc1nc(F)c(-c2nn(Cc3ccc(C#N)cc3)c(=O)c3ccccc23)cc1Cl`, in the data set on Hepatitis B virus [1] (HepG2 2.2.15, 192 h), the negative-log IC50 (pIC50) is 6.59 and the IC90 was 870 nM. In addition, the CC50 at 192 h in [2] came out at 9760 nM.
Taken in the same sequence, the figures for `N#Cc1ccc(Cn2nc(-c3ccc(N)nc3F)c3ccccc3c2=O)cc1` were 6.10, over 10000 nM and over 100000 nM.
Consider `O=c1c(C2CC2)cc(-c2ccc(F)nc2F)nn1Cc1ccc(Cl)cc1`, for which the pIC50 in the data set on Hepatitis B virus [1] (HepG2 2.2.15, 192 h) was 4.45. Also, in [2], the CC50 at 192 h amounted to 39800 nM.
The like results for `O=c1c(CO)cc(-c2ccc(F)nc2F)nn1Cc1ccc(Cl)cc1` were, in that order, 6.77 and over 100000 nM.
Take `N#Cc1ccc(Cn2nc(-c3cc(Cl)c(NC[C@H](O)CO)nc3F)c3ccccc3c2=O)cc1`: in the data set on Hepatitis B virus [1] (HepG2 2.2.15, 192 h), the pIC50 was 7.66 and the 90% effect concentration (IC90) amounted to 1010 nM. Further, the CC50 at 192 h in data set [2] was over 100000 nM.
As for `COC(=O)CCNc1nc(F)c(-c2nn(Cc3ccc(C#N)cc3)c(=O)c3ccccc23)cc1Cl`, in the data set on Hepatitis B virus [1] (HepG2 2.2.15, 192 h), the pIC50 is 6.68 and the concentration for an effect of 90% (IC90) stood at 1140 nM. Also, the CC50 at 192 h in [2] was over 100000 nM.
Turning to `COC(=O)c1cc(-c2ccc(F)nc2F)nn(Cc2ccc(Cl)cc2)c1=O`, the result in the data set on Hepatitis B virus [17] was inactive. Further, the 50% cytotoxic concentration (CC50) at 192 h in data set [2] is over 100000 nM.
With `N#Cc1ccc(Cn2nc(-c3cc(Cl)c(NCCO)nc3F)c3ccccc3c2=O)cc1`, in the data set with Hepatitis B virus [1] (HepG2 2.2.15, 192 h), the pIC50 was 7.55 and the IC90 is 230 nM. Further, the Vd in the data set with mouse (Mus musculus) [8] came out at 5.44 L/kg. In the data set with mouse (Mus musculus) [9], this compound showed an AUC of 735 ng·h/mL. Also, the CC50 at 192 h in [2] was determined as 32100 nM. The AUC(0-inf) with mouse (Mus musculus) [13] came out at 171 ng·h/mL. Moreover, the Tmax in the data set on mouse (Mus musculus) [18] came to 0.25 h.
As for `Cc1c(-c2ccc(F)nc2F)nn(Cc2ccc(Cl)cc2)c(=O)c1C`, the pIC50 in the data set with Hepatitis B virus [1] (HepG2 2.2.15, 192 h) is 5.91. Moreover, the 50% cytotoxic concentration (CC50) at 192 h in data set [2] came to 52900 nM.
In the case of `COc1ccccc1/C(Br)=C(/NC(=O)c1ccc([N+](=O)[O-])cc1)C(=O)N1CCCCC1`, the outcome with Hepatitis B virus [19] was Active. Besides, the pIC50 in the data set on Hepatitis B virus [1] (HepG2 2.2.15, 192 h) is 6.06. In [2], the CC50 at 192 h is over 20000 nM.
Consider `COC(=O)C1=C(C)NC(c2ncc(F)cc2F)=N[C@H]1c1ccc(F)cc1Cl`, for which, in the data set with Hepatitis B virus [1] (HepG2 2.2.15, 192 h), the pIC50 is 7.38. Besides, the outcome in the data set with Hepatitis B virus [20] was Active.
In the case of `CCOc1ccc(-c2nn(Cc3ccc(C#N)cc3)c(=O)c3ccccc23)c(F)n1`, in the data set on Hepatitis B virus [1] (HepG2 2.2.15, 192 h), the negative logarithm of the IC50 (pIC50) is 5.68 and the concentration for an effect of 90% (IC90) was over 10000 nM. In addition, the CC50 at 192 h in data set [2] was over 100000 nM.

The pIC50 is the IC50 on a negative log10 scale, so that one unit is a factor of ten. The term IC90 denotes the concentration needed for an effect of 90%. Usually CC50 stands for the concentration giving 50% cytotoxicity. What is called Kp is the ratio of the level in a tissue or fluid to that in plasma or blood. Broadly, the AUC(0-inf) is the area under the concentration-time curve extrapolated to infinity. By half-life is commonly meant the time in which the quantity being followed falls by half. A high value points to slow loss. For orientation: clearance means the rate of elimination divided by the concentration. By AUC is commonly meant the area under the concentration-time curve, a measure of exposure. A higher AUC goes with high exposure. Broadly, the Tmax is the time at which the peak concentration occurs.
